ChEMBL document CHEMBL1149285, “Identification of novel parasitic cysteine protease inhibitors using virtual screening. 1. The ChemBridge database” (J Med Chem, 2004)
pEC50, pIC50: −log10 of the molar value. The source made the active and inactive calls. No cut-off for these calls is given here.

What was measured:
[1] = molecular target: T1, Falcipain 2 (Plasmodium falciparum, UniProt Q9N6S8); assay: Inhibition of Plasmodium falciparum recombinant falcipain-2
T1 sequence (Q9N6S8 whole entry): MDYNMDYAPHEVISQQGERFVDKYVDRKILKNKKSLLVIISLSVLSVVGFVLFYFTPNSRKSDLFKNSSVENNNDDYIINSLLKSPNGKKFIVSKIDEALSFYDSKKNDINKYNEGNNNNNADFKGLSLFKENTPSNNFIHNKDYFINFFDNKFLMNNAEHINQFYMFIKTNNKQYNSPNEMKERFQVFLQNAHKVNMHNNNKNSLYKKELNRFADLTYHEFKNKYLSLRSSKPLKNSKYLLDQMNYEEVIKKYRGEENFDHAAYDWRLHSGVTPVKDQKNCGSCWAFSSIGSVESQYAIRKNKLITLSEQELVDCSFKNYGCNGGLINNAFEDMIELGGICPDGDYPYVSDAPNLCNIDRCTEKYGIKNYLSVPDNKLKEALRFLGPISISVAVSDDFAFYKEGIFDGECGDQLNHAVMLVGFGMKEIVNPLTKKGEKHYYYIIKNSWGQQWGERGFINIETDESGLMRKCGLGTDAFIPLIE
In short: (§1)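 Equal amounts of recombinant enzyme preincubated 30 min at room temperature with serial inhibitor dilutions from DMSO stocks (DMSO at most 1% in assay) in 100 mM sodium acetate pH 5.5, 10 mM dithiothreitol. Z-Leu-Arg-AMC then added to 25 μM final; fluorescence followed 15 min at room temperature. IC50 taken from percent activity versus concentration plots.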

[2] = molecular target: T2, Cysteine protease falcipain-3 (Plasmodium falciparum, UniProt Q9NBA7); assay: Inhibition of Plasmodium falciparum recombinant falcipain-3; in short: as §1
T2 sequence (Q9NBA7 whole entry): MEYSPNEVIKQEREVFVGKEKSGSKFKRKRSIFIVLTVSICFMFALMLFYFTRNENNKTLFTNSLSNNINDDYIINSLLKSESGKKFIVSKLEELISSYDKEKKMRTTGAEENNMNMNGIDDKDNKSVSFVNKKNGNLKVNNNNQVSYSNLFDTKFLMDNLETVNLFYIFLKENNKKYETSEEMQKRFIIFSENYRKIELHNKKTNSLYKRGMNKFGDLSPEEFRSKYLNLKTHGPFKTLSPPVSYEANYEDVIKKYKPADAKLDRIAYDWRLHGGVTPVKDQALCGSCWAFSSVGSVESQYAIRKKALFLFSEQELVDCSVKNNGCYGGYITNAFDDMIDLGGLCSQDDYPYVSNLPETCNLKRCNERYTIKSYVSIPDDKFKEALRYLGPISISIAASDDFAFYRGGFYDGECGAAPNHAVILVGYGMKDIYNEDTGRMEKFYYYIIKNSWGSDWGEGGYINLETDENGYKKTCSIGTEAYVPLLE

[3] = test system: Plasmodium falciparum; assay: Antiplasmodial activity against chloroquine-sensitive Plasmodium falciparum D6 after 48 hrs as LDH reporter activity; format: functional, organism-based; conditions: D6, 48 h
In short: (§2)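 Asynchronous P. falciparum cultures (2% hematocrit, 2% parasitemia) were exposed to compound dilutions prepared in DMSO. They were incubated 48 h at 37 °C in a humidified chamber under 90% N2, 5% CO2, 5% O2. Growth was read as parasite lactate dehydrogenase activity using Malstat reagent. Medium-only and erythrocyte-only wells were included, with chloroquine and artemisinin as positive and DMSO as negative controls.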

[4] = test system: Leishmania donovani; assay: Antileishmanial activity against Leishmania donovani promastigotes after 72 hrs by Alamar blue assay; format: functional, organism-based
In short: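 L. donovani promastigote culture at 2 × 10⁶ cells/mL given diluted compounds, incubated 72 h at 26 °C; growth read by Alamar blue. Pentamidine and amphotericin B as reference agents; IC50 computed from growth inhibition curve.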

[5] = test system: Plasmodium falciparum; assay: Antiplasmodial activity against chloroquine-resistant Plasmodium falciparum W2 as LDH activity after 48 hrs; format: functional, organism-based; conditions: W2, 48 h; in short: as §2
[6] = molecular target: T3, Cysteine protease (Leishmania donovani, UniProt Q95WR6); assay: Inhibition of Leishmania donovani cysteine protease
T3 sequence (Q95WR6 whole entry): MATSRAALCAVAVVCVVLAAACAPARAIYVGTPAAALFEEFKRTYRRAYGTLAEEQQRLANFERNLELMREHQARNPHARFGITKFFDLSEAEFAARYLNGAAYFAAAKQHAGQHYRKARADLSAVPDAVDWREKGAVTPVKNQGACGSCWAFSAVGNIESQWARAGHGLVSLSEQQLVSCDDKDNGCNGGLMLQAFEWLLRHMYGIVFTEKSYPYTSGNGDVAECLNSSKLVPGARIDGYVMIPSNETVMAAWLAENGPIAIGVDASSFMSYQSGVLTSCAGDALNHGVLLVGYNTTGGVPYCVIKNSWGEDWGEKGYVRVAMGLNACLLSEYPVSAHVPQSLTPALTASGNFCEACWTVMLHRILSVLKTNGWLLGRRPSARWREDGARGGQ

[7] = test system: Vero; assay: Cytotoxicity against Vero cells by Neutral red assay; format: cell-based; conditions: chlorocebus sabaeus
In short: (§3)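 VERO monkey kidney […] exposed to compounds alongside the antiparasitic assays, viability by Neutral Red uptake; highest concentration tested 23.8 μg/mL; IC50 computed from growth inhibition curve.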

[8] = test system: Vero; assay: Cytotoxicity against Vero cells at 23.8 ug/mL by Neutral red assay; format: cell-based; conditions: chlorocebus sabaeus; in short: as §3

| Compound | pIC50 [1] | pIC50 [2] | pEC50 [3] | pIC50 [4] | pEC50 [5] | pIC50 [6] | pIC50 [7] | Activity [8] | Activity [4] |
| --- | --- | --- | --- | --- | --- | --- | --- | --- | --- |
| Oc1cccc(/C=N\c2cccc3c(/N=C/c4cccc(O)c4O)cccc23)c1O | 5.34 | 5.24 | 5.16 | 5.06 | 5.18 | 3.95 | 4.54 | – | – |
| O=C(O)c1ccccc1N/N=C/c1ccc(/C=N/Nc2ccccc2C(=O)O)cc1 | 6.00 | 5.31 | 4.46 | – | 4.39 | 4.14 | – | Non-toxic | inactive |
